Reference: the M2OR odorant receptor database
Where a chain is given by its changes, count along the chain named.

Legend:
Conditions in all cases: stereoisomer not certain
OR11H12 (Homo sapiens) = molecular target: T1, OR11H12 (Homo sapiens) (UniProt B2RN74)
T1 sequence (whole entry): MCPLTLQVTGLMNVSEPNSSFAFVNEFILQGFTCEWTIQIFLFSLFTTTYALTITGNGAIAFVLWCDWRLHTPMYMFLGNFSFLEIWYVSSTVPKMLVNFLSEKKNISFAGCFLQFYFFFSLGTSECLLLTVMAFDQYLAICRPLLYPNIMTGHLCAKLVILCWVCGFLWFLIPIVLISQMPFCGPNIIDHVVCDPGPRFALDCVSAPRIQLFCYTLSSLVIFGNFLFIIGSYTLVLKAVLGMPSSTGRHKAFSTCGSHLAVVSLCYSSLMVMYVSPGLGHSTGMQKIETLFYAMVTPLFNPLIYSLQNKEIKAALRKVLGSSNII
Summary of the method: (§1)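 Each receptor–molecule pair is labelled responsive or non-responsive (inactive) according to whether the original authors judged the measured signal statistically different from baseline. The data were taken from the main text and supplementary material of published papers and checked for typos and inconsistencies. Assay methods differed by source, with transient luciferase assays in mammalian cell lines being common.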

OR11H2 (Homo sapiens) = molecular target: T2, OR11H2 (Homo sapiens) (UniProt Q8NH07)
T2 sequence (whole entry): T1 sequence (whole entry) with Q7H, T33S, T49I, W68R, C156Y, M181K, R199L, S269P
Summary of the method: as §1

OR11H4 (Homo sapiens) = molecular target: T3, OR11H4 (Homo sapiens) (UniProt Q8NGC9)
T3 sequence (whole entry): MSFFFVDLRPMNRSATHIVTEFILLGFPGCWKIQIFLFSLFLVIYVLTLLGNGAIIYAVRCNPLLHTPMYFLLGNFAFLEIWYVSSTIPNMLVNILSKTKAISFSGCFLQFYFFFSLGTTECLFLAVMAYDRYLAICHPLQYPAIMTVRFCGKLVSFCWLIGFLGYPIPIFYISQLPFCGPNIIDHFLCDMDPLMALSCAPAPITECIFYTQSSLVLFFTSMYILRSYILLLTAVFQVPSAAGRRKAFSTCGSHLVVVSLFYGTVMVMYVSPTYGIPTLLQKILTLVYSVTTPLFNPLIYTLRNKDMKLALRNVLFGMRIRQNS
Summary of the method: as §1

OR11H6 (Homo sapiens) = molecular target: T4, OR11H6 (Homo sapiens) (UniProt Q8NGC7)
T4 sequence (whole entry): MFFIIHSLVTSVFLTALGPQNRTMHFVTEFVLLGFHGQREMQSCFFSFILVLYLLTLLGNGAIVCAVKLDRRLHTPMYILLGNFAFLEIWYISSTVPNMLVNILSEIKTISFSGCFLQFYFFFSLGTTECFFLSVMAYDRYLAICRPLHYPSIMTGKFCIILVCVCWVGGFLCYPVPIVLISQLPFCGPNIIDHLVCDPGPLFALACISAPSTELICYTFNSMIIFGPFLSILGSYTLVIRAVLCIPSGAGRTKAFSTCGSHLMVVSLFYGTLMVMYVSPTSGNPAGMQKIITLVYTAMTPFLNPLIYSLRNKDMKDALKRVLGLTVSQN
Summary of the method: as §1

OR11H7 (Homo sapiens) = OR11H7 (Homo sapiens) (UniProt Q8NGC8)
Summary of the method: as §1

OR11L1 (Homo sapiens) = molecular target: T5, OR11L1 (Homo sapiens) (UniProt Q8NGX0)
T5 sequence (whole entry): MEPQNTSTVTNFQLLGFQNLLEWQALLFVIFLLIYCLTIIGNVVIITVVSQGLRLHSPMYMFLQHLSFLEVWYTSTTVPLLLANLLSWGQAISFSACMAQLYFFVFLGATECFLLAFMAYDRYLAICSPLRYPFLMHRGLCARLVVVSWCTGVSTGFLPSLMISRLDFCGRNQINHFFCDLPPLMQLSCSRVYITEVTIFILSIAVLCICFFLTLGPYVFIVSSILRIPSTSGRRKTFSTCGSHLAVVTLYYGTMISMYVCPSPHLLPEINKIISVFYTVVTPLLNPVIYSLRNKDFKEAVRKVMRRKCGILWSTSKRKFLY
Summary of the method: as §1

OR12D1 (Homo sapiens) = OR12D1 (Homo sapiens) (UniProt P0DN82)
Summary of the method: as §1

OR12D2 (Homo sapiens) = molecular target: T6, OR12D2 (Homo sapiens) (UniProt P58182)
T6 sequence (whole entry): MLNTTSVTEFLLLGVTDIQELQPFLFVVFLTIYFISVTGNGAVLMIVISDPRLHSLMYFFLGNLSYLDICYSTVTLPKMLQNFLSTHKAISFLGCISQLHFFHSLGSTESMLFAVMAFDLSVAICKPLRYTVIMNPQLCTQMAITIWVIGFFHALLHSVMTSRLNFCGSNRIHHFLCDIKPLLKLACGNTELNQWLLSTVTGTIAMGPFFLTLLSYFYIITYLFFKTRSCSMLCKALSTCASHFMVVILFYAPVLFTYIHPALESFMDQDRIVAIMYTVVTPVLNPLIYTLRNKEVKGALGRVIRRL
Summary of the method: as §1

OR12D3 (Homo sapiens) = molecular target: T7, OR12D3 (Homo sapiens) (UniProt Q9UGF7)
T7 sequence (whole entry): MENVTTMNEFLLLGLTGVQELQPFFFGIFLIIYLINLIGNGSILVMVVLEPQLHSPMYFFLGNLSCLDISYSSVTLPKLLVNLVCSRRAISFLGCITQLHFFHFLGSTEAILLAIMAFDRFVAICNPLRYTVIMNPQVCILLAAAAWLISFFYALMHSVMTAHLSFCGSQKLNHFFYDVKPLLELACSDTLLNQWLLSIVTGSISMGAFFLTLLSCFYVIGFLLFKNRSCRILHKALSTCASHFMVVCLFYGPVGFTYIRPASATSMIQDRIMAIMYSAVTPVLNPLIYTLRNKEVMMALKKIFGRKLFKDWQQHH
Summary of the method: as §1

OR13A1 (Homo sapiens) = molecular target: T8, OR13A1 (Homo sapiens) (UniProt Q8NGR1)
T8 sequence (whole entry): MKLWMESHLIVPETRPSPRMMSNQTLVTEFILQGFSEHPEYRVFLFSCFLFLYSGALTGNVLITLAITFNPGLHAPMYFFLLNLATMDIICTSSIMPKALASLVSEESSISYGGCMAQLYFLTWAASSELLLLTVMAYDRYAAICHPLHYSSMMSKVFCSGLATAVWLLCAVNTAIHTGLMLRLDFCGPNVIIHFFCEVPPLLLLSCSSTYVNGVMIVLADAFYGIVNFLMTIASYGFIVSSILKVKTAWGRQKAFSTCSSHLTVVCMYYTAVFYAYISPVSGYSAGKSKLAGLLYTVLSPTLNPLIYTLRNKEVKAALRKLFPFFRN
Summary of the method: as §1

OR13C2 (Homo sapiens) = molecular target: T9, OR13C2 (Homo sapiens) (UniProt Q8NGS9)
T9 sequence (whole entry): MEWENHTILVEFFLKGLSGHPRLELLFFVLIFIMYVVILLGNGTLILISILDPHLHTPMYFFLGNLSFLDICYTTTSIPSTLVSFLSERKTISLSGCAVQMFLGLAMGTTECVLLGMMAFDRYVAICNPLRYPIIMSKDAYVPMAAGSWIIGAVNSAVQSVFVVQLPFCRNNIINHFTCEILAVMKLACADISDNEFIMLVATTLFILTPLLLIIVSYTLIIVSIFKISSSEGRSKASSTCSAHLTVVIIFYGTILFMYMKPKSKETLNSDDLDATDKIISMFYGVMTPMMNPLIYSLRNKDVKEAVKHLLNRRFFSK
Summary of the method: as §1

OR13C3 (Homo sapiens) = molecular target: T10, OR13C3 (Homo sapiens) (UniProt Q8NGS6)
T10 sequence (whole entry): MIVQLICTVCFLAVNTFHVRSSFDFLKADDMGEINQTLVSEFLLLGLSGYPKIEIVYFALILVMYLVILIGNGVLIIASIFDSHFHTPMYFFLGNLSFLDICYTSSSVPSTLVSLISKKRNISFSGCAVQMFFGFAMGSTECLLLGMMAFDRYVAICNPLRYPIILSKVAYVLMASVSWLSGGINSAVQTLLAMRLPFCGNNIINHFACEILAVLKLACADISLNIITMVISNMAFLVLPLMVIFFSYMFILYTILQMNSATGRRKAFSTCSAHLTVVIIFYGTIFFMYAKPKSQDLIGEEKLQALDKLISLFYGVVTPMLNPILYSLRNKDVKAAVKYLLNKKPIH
Summary of the method: as §1

OR13C4 (Homo sapiens) = molecular target: T11, OR13C4 (Homo sapiens) (UniProt Q8NGS5)
T11 sequence (whole entry): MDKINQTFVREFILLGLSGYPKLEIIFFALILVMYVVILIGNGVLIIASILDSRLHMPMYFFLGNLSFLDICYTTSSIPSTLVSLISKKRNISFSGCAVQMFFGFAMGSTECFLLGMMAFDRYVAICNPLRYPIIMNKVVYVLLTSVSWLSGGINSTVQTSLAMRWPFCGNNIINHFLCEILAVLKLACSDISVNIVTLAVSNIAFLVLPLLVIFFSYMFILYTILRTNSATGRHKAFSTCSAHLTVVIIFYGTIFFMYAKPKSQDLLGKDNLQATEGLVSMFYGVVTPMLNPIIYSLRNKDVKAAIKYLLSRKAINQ
Summary of the method: as §1

OR13C5 (Homo sapiens) = molecular target: T12, OR13C5 (Homo sapiens) (UniProt Q8NGS8)
T12 sequence (whole entry): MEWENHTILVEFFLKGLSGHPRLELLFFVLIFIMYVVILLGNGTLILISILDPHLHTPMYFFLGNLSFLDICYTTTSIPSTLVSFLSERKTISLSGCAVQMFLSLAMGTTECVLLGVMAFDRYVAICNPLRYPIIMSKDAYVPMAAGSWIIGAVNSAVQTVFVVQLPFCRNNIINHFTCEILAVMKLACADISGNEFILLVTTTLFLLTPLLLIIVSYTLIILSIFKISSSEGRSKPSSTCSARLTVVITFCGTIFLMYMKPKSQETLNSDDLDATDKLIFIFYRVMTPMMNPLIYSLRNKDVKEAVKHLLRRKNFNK
Summary of the method: as §1

OR13C7 (Homo sapiens) = OR13C7 (Homo sapiens) (UniProt P0DN81)
Summary of the method: as §1

OR13C8 (Homo sapiens) = molecular target: T13, OR13C8 (Homo sapiens) (UniProt Q8NGS7)
T13 sequence (whole entry): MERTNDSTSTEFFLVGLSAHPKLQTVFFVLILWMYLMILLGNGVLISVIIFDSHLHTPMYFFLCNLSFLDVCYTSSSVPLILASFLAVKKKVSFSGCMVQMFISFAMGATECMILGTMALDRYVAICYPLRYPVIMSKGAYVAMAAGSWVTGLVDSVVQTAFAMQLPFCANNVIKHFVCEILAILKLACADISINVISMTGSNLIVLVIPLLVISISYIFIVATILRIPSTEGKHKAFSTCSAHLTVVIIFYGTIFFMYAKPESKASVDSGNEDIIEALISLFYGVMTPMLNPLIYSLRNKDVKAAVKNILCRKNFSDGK
Summary of the method: as §1

OR13C9 (Homo sapiens) = molecular target: T14, OR13C9 (Homo sapiens) (UniProt Q8NGT0)
T14 sequence (whole entry): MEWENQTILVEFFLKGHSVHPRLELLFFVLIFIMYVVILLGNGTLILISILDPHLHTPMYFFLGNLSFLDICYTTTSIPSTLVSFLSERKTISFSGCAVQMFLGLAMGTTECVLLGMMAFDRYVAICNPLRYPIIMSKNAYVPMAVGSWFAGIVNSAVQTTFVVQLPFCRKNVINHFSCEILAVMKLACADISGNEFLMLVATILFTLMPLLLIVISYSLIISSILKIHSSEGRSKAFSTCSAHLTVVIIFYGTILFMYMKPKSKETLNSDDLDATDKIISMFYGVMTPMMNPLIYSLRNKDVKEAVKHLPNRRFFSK
Summary of the method: as §1

OR13D1 (Homo sapiens) = molecular target: T15, OR13D1 (Homo sapiens) (UniProt Q8NGV5)
T15 sequence (whole entry): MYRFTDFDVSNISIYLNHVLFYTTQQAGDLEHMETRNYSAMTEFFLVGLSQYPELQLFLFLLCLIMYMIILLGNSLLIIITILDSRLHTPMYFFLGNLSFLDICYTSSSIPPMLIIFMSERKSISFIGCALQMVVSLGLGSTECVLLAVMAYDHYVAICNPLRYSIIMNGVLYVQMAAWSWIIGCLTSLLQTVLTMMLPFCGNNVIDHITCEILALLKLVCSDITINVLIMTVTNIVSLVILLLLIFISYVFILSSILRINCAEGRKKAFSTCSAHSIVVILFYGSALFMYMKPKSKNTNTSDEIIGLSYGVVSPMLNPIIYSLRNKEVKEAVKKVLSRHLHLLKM
Summary of the method: as §1

OR13F1 (Homo sapiens) = molecular target: T16, OR13F1 (Homo sapiens) (UniProt Q8NGS4)
T16 sequence (whole entry): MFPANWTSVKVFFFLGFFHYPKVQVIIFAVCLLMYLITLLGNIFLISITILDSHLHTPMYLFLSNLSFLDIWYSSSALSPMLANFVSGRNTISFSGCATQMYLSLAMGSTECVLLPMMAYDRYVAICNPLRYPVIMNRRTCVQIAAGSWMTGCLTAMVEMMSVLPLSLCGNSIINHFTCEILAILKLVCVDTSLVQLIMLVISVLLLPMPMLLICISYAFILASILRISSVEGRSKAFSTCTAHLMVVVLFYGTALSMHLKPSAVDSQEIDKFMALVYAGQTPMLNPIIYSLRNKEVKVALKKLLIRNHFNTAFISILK
Summary of the method: as §1

OR13G1 (Homo sapiens) = molecular target: T17, OR13G1 (Homo sapiens) (UniProt Q8NGZ3)
T17 sequence (whole entry): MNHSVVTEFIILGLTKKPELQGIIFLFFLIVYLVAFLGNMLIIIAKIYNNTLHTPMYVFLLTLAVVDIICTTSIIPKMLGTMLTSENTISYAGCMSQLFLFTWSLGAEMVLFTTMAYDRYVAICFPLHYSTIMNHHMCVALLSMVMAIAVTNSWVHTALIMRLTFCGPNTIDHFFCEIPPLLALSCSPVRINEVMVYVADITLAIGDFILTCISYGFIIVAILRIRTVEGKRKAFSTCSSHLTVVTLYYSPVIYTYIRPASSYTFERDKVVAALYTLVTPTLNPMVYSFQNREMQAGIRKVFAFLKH
Summary of the method: as §1

Measured: odorant receptor agonist call;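 also: active if original authors judged signal statistically different from baseline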

Sequence of OR12D1 (Homo sapiens) (P0DN82 as listed by the source): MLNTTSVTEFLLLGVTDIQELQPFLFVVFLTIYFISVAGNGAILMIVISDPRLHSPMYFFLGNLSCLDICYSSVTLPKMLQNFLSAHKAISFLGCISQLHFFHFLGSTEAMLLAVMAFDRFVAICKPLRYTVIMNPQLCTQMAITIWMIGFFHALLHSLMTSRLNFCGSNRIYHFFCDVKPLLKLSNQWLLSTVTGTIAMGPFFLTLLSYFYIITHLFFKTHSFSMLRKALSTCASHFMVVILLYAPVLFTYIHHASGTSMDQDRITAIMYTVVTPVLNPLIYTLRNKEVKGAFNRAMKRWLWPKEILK
Sequence of OR13C7 (Homo sapiens) (P0DN81 whole entry): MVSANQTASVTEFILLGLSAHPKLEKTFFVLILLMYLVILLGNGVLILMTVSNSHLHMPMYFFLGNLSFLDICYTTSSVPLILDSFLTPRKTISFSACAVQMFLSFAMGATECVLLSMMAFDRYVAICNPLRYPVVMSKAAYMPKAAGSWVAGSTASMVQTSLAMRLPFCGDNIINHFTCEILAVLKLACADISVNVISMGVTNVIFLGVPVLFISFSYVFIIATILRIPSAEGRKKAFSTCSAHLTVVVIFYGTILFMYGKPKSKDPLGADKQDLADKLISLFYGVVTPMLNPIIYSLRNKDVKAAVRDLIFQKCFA
Sequence of OR11H7 (Homo sapiens) (Q8NGC8 whole entry): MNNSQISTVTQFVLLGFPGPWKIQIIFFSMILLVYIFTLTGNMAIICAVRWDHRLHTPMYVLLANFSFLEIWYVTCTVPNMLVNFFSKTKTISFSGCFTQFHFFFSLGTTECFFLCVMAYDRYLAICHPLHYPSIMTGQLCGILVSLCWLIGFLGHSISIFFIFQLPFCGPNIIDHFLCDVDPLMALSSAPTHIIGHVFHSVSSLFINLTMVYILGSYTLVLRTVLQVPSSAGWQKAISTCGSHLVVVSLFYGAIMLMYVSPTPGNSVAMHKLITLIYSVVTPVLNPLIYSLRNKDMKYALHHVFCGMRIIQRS

CC(=O)c1c(C)c([N+](=O)[O-])c(C(C)(C)C)c([N+](=O)[O-])c1C
inactive: all assays above
